Legend:
[1] = system: Rattus norvegicus; assay: In vivo intravenous dose required to produce a half maximal pressor response in the pithed rat.; assay type: functional
Summary of the method: (§1)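 Male Sprague-Dawley rats (250-300 g), anesthetized with sodium amytal (125 mg/kg ip), intubated, pithed; body temperature held at 37 °C; 30 min stabilization. Ganglionic nicotinic block with pentolinium tartrate (18.5 μmol/kg iv) 20 min before agonist. Drugs in 0.9% saline, iv, 0.1 mL/100 g. Mean arterial pressure recorded; two or three compounds per rat; five to eight rats per compound.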

[2] = system: Muscarinic acetylcholine receptor M1 (Oryctolagus cuniculus)
[3] = system: Rattus norvegicus; assay: In vivo intrinsic pressor activity for its ability to maximally elevate arterial pressure in pithed rat.; assay type: functional, Artery; summary of the method: as §1

Structure (SMILES)	ED50 [1] [µmol/kg]	KA [2] [µM]	IPA [3]
CC(C#CC[N+](C)(C)C)N(C)C(=O)Nc1cccc(Cl)c1 (configuration not stated)	0.69	83.3	1
CN(CC#CC[N+](C)(C)C)C(=O)Nc1cccc(Cl)c1	0.55	24.8	1
C[C@H](C#CC[N+](C)(C)C)OC(=O)Nc1ccc(Cl)cc1	0.039	0.49	0.8
C[C@@H](C#CC[N+](C)(C)C)OC(=O)Nc1cccc(Cl)c1	0.12	2.12	0.7
CN(CC#CC[N+](C)(C)C)C(=O)Cc1cccc(Cl)c1	0.92	20.2	1
C[C@@H](C#CC[N+](C)(C)C)OC(=O)Nc1ccc(Cl)cc1	0.008	0.18	0.66
CC(C#CC[N+](C)(C)C)OC(=O)Nc1cccc(Cl)c1 (racemic)	0.09	1.46	0.76
CC(C#CC[N+](C)(C)C)OC(=O)Nc1ccc(Cl)cc1 (racemic)	0.029	0.48	0.75
C[N+](C)(C)CC#CCOC(=O)Nc1cccc(Cl)c1	0.45		1
C[C@H](C#CC[N+](C)(C)C)OC(=O)Nc1cccc(Cl)c1	0.18	0.78	1
CC(C#CC[N+](C)(C)C)N(C)C(=O)Cc1cccc(Cl)c1 (configuration not stated)	1.48	416	1
